Data set [1] has as its target T1, Receptor-type tyrosine-protein kinase FLT3 (Homo sapiens, UniProt P36888).
T1 sequence (P36888 whole entry): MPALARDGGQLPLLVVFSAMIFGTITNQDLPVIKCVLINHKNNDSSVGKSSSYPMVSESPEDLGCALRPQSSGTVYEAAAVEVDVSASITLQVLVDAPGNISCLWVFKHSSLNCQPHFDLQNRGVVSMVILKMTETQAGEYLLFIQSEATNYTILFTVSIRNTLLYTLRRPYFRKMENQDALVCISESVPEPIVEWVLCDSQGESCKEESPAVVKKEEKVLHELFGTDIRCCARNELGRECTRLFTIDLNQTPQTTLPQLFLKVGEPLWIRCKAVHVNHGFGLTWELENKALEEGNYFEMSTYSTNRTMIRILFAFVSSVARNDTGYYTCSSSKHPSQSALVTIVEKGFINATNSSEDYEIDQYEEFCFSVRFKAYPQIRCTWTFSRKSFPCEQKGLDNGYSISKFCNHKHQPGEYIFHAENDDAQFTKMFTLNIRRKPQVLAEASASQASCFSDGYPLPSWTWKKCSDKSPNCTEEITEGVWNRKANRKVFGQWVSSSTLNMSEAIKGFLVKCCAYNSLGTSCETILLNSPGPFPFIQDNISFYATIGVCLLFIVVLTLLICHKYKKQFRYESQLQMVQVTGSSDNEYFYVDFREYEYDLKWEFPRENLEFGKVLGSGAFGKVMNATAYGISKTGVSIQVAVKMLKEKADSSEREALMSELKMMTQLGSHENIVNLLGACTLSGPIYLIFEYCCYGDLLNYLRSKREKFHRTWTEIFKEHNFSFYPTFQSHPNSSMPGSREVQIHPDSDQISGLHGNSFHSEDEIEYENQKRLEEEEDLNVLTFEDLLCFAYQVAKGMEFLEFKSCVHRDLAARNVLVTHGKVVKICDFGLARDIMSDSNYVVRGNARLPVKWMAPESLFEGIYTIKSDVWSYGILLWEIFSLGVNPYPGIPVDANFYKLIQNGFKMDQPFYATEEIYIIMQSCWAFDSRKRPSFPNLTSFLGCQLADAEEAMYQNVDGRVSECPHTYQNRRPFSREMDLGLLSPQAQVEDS
The data set is described as follows: Inhibition of GST-tagged FLT3 expressing wild type kinase domain expressed in Sf9 insect cells after 4 hrs by Kinase-Glo assay. A general note: In Kinase-Glo more light means more ATP remaining.

The target of data set [2] is Platelet-derived growth factor receptor beta (Homo sapiens) (UniProt P09619). As to the kind of experiment: Inhibition of PDGFR beta at 0.1 uM.
The next data set relates to K562. As to the kind of experiment: Antiproliferation activity against human K562 cells expressing wild type BCR/ABL after 72 hrs by MTS method. The data set is classed as functional. The following applies: K562, 72 h. (Tetrazolium assays rely on reduction of a dye to a coloured formazan, in cell work by metabolically active cells.)
The subject of another data set is U-937. As to the kind of experiment: Antiproliferation activity against human FLT3 gene-deficient U937 cells after 72 hrs by MTS method. Format: functional. Conditions: U-937, 72 h.
Data set [3] in a line: AUC (0 to infinity) in Sprague-Dawley rat at 5 mg/kg, iv and 20 mg/kg, po. The data set is classed as ADME, organism-based. The following applies: plasma.
The test system of the next data set is MV4-11. As to the kind of experiment: Antitumor activity against human MV4-11 cells xenografted in athymic nu/nu nude mouse assessed as inhibition of tumor growth at 50 mg/kg, iv qd for 1 to 5 and 8 to 12 days measured after completion of treatment. The data set is classed as functional, organism-based. Set-up: dose 50 mg/kg. The method in brief:
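Nude nu/nu mice (9 weeks old) received 1 × 10^6 MV4;11 cells s.c. in the left flank. Treatment began at a mean tumor volume of about 500 mm3, with n = 8 per group. Dosing was iv once daily at 10, 25 or 50 mg/kg on days 1–5 and 8–12, in DMSO/Cremophor/saline vehicle, with vehicle controls. Tumor volume was measured by caliper as (width × length²)/2.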
(Xenograft models place foreign cells or tissue in a host animal.)

Each structure is given as a SMILES string. The source made the active and inactive calls. No cut-off for these calls is given here. Some results are limits rather than exact numbers.

Platelet-derived growth factor receptor beta (Homo sapiens), sequence (P09619 whole entry): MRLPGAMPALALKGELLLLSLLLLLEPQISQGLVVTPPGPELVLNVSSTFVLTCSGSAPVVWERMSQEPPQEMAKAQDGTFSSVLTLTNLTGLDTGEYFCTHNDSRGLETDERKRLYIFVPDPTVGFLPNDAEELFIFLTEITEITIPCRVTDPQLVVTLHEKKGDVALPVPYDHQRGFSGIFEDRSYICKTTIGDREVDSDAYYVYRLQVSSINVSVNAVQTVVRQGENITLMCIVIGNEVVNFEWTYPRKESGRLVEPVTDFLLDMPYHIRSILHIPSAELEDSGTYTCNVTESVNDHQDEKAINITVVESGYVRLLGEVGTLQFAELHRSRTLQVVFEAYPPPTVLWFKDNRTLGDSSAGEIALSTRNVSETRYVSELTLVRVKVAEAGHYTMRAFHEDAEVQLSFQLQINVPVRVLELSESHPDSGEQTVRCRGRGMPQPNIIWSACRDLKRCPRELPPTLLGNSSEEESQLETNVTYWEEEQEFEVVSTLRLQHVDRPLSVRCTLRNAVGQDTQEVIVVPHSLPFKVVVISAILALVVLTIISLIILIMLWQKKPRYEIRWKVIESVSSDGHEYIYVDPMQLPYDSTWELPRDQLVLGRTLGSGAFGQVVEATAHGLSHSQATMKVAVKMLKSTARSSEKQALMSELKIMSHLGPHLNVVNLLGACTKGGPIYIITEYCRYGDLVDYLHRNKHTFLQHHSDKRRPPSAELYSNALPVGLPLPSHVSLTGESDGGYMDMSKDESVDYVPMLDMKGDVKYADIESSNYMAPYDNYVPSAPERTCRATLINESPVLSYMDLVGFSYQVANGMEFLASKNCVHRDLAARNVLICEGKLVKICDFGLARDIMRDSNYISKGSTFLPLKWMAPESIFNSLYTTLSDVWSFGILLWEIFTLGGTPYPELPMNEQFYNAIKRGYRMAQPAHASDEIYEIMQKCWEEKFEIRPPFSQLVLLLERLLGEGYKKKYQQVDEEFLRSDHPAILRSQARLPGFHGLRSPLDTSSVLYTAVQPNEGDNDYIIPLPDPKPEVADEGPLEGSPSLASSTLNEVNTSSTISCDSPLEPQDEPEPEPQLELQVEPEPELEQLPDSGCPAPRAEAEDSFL

`Cc1nc(Nc2cc(-c3cccc(NS(=O)(=O)c4ccccc4)c3)n[nH]2)cc(N2CCN(C)CC2)n1`: the IC50 (commonly the concentration needed to halve the response being measured) in data set [1] was found to be 0.006 µM. Further, the inhibition (usually the percentage by which the read-out fell short of the control) in data set [2] amounted to 18%. Further, the GI50 – broadly, the concentration that inhibits growth by half – was above 10 µM in the data set on K562 and above 20 µM in the data set on U-937. Besides, the AUC(0-inf) – broadly, the area under the concentration-time curve extrapolated to infinity – in data set [3] came to 1400 ng·h/mL. In addition, in the data set on MV4-11, the result was Active.

Values taken from ChEMBL document CHEMBL1806486, “Discovery and evaluation of 3-phenyl-1H-5-pyrazolylamine-based derivatives as potent, selective and efficacious inhibitors of FMS-like tyrosine kinase-3 (FLT3)” (Bioorg Med Chem, 2011).
